Reference: ChEMBL document CHEMBL1154944, “Azole-based inhibitors of AKT/PKB for the treatment of cancer” (Bioorg Med Chem Lett, 2010)

Legend:
[1] = biological target: T1, RAC-alpha serine/threonine-protein kinase (Homo sapiens, UniProt P31749); assay: Inhibition of AKT1 after 10 mins by [gamma33]ATP assay
[2] = biological target: Cyclin-dependent kinase 2 (Homo sapiens, UniProt P24941); assay: Inhibition of CDK2
[3] = Inhibition of PKA
[4] = Cmax in Sprague-Dawley rat at 5 mg/kg, po; format: ADME, organism-based; design: dose 5 mg/kg, route oral; conditions: in vivo
How it was run: (§1)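 Male Sprague Dawley rats (n = 3) given 5 mg/kg orally in 2% HPMC, 1% Tween 80, pH 2.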

[5] = Volume of distribution at steady state in Sprague-Dawley rat at 2 mg/kg, iv; format: ADME, organism-based; design: dose 2 mg/kg, route intravenous; conditions: in vivo, read-out: Vdss
How it was run: (§2)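 Male Sprague Dawley rats (n = 3) given 2 mg/kg intravenously in DMSO.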

[6] = biological target: T1, RAC-alpha serine/threonine-protein kinase; assay: Inhibition of human AKT1 in human U87MG cells assessed as PRAS40 phosphorylation after 1 hr by ELISA; format: cell-based, U-87MG ATCC
How it was run: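 U-87 MG cells in 5% FBS incubated with inhibitor in threefold serial dilutions for 1 h at 37 °C, then lysed. Phospho-PRAS40 (Thr246) quantified by ELISA and normalized to total PRAS40. Mean ± SD where three or more measurements.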

U-87MG ATCC = assay: Selectivity ratio of IC50 for AKT1 in human U87MG cells to IC50 for AKT1; format: cell-based
Mus musculus [7] = assay: Inhibition of HGF-stimulated AKT signaling pathway in mouse liver assessed as phosphorylated PRAS40 level at 30 mg/kg, po dosed 6 hrs prior to HGF challenge and measured after 5 mins by ELISA; format: functional
How it was run: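 Mice (n = 3, female) dosed 30 mg/kg po in 0.1% PBS/BSA. At 6 h, HGF given by tail-vein injection. Livers harvested 5 min later, and phospho- and total PRAS40 measured by ELISA; inhibition taken from pPRAS40/total ratio. Factorial ANOVA with Dunnett's post hoc test.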

[8] = Oral bioavailability in Sprague-Dawley rat at 5 mg/kg; format: ADME, organism-based; conditions: in vivo; how it was run: as §1
[9] = AUC (0 to 24 hrs) in Sprague-Dawley rat at 5 mg/kg, po; format: ADME, organism-based; design: time < 24 hr, dose 5 mg/kg, route oral; conditions: plasma; how it was run: as §1
[10] = Plasma concentration in mouse at 30 mg/kg, po after 6 hrs; format: ADME, organism-based; design: dose 30 mg/kg, route oral
[11] = Clearance in Sprague-Dawley rat at 2 mg/kg, iv; format: ADME, organism-based; design: dose 2 mg/kg, route intravenous; conditions: in vivo; how it was run: as §2
[12] = Half life in Sprague-Dawley rat at 2 mg/kg, iv; format: ADME, organism-based; design: dose 2 mg/kg, route intravenous; conditions: in vivo; how it was run: as §2
U-87 MG = assay: Inhibition of tumor growth in human U87MG cells xenografted in CD1 nude mouse assessed as tumor volume po QD for 18 days relative to control; format: functional, organism-based; conditions: U-87MG ATCC
How it was run: (§3)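 10-week-old female CD1 nude mice injected sc in the flank with 5 × 10⁶ U-87 MG cells in DMEM. On day 10, randomized (n = 10) at ~200 mm³, then dosed po once daily for 18 d with supplemented diet. Tumors and body weight recorded twice weekly. Volume = length × width × height, analyzed by RMANOVA versus vehicle.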

[13] = biological target: Vascular endothelial growth factor receptor 2 (Homo sapiens, UniProt P35968); assay: Inhibition of KDR
Chain of Vascular endothelial growth factor receptor 2 (P35968 whole entry): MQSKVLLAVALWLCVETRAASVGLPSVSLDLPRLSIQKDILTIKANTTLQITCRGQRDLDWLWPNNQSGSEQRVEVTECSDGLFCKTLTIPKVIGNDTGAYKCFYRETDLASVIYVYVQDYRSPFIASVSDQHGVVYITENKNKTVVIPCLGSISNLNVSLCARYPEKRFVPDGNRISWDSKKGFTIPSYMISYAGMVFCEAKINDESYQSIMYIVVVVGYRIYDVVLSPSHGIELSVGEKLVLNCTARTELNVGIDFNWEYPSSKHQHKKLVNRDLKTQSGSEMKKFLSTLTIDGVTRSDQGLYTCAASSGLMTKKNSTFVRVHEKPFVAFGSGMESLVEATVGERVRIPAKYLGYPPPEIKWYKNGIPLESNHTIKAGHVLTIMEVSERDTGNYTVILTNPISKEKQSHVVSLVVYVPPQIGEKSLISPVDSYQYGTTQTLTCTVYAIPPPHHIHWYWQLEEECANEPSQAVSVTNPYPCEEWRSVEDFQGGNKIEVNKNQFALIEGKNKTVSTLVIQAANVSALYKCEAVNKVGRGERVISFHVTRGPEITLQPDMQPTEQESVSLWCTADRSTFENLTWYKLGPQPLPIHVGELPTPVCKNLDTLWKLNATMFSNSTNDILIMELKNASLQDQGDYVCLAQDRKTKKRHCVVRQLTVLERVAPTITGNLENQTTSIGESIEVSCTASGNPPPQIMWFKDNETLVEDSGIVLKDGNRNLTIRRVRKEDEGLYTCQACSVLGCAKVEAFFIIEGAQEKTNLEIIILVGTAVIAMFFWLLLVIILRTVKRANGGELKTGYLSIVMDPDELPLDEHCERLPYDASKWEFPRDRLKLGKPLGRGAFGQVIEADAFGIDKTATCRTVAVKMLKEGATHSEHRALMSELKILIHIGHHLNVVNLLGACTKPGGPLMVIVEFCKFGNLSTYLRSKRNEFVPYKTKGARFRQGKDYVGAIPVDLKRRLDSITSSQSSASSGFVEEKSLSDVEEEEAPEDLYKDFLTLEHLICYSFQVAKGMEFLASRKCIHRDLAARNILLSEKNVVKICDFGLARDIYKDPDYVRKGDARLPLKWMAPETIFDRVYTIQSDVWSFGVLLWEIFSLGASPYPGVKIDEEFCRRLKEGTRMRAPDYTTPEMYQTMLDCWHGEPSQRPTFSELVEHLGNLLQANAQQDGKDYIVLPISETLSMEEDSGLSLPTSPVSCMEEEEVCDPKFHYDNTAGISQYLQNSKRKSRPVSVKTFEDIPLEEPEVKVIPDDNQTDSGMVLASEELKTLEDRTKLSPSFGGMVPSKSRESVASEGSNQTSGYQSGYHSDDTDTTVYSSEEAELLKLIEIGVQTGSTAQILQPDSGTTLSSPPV

[14] = biological target: Cyclin-dependent kinase 1 (Homo sapiens, UniProt P06493); assay: Inhibition of CDK1
Chain of Cyclin-dependent kinase 1 (P06493 whole entry): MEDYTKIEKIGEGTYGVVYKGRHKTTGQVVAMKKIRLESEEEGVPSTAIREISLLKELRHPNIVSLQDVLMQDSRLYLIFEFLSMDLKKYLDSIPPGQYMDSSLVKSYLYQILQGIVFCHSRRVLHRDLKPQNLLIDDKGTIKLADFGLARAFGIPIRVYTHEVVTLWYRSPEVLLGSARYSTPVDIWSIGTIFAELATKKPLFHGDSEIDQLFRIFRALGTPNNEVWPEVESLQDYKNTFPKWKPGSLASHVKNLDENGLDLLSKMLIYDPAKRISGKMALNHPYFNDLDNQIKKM

[15] = biological target: Mast/stem cell growth factor receptor Kit (Homo sapiens, UniProt P10721); assay: Inhibition of cKIT
Chain of Mast/stem cell growth factor receptor Kit (P10721 whole entry): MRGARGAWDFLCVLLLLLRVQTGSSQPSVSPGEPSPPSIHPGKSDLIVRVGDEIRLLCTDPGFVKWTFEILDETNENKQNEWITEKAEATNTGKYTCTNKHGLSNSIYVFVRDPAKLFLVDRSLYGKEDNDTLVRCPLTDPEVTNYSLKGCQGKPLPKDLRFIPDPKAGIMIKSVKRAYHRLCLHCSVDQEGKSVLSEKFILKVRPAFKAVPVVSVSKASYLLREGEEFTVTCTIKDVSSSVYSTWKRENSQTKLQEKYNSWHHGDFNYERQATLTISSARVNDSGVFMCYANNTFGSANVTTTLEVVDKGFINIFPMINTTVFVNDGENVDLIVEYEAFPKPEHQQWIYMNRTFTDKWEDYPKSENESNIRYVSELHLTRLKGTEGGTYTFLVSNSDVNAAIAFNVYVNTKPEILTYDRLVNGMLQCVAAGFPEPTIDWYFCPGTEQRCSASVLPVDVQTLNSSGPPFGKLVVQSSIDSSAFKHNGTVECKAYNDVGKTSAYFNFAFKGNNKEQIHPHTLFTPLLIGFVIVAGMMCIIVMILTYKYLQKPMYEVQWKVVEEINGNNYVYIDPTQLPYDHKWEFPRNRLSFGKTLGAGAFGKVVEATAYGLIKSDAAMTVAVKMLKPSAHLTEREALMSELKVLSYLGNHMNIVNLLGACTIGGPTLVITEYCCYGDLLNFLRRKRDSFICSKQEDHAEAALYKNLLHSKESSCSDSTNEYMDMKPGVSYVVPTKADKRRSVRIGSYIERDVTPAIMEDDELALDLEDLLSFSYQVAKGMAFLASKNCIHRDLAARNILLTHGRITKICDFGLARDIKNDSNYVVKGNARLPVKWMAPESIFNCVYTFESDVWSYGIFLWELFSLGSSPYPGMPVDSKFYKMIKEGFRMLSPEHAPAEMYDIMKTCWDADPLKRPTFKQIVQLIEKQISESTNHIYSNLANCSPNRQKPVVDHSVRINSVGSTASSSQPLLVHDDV

Mus musculus [16] = assay: Toxicity in human U87MG cells xenografted CD1 nude mouse assessed as loss in body weight po QD for 18 days relative to control; format: organism-based, U-87MG ATCC; conditions: in vivo, 432 h; how it was run: as §3
[17] = Plasma concentration in human U87MG cells xenografted CD1 nude mouse at 30 mg/kg, po QD for 18 days measured after 3 hrs post last dose; format: ADME, organism-based, U-87MG ATCC; design: dose 30 mg/kg, route oral
How it was run: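 Female CD1 nude mice bearing U-87 MG tumors (n = 10) dosed 30 mg/kg po daily for 18 d. Plasma sampled 3 h after the last dose.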

[18] = Antitumor activity against human U87MG cells xenografted in CD1 nude mouse assessed as inhibition of tumor growth at 30 mg/kg, po QD for 18 days relative to control; format: functional, U-87MG ATCC; conditions: U-87 MG, 432 h, read-out: GI; how it was run: as §3
[19] = Cytotoxicity against human U87MG cells after 3 days by alamar blue assay; format: functional, cell-based, U-87MG ATCC; conditions: U-87 MG, 72 h
How it was run: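 U-87 MG cells seeded at 6000 cells/well in 5% FBS and treated with threefold serial dilutions for three days. Viability read by alamarBlue staining.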

T1 sequence (P31749 whole entry): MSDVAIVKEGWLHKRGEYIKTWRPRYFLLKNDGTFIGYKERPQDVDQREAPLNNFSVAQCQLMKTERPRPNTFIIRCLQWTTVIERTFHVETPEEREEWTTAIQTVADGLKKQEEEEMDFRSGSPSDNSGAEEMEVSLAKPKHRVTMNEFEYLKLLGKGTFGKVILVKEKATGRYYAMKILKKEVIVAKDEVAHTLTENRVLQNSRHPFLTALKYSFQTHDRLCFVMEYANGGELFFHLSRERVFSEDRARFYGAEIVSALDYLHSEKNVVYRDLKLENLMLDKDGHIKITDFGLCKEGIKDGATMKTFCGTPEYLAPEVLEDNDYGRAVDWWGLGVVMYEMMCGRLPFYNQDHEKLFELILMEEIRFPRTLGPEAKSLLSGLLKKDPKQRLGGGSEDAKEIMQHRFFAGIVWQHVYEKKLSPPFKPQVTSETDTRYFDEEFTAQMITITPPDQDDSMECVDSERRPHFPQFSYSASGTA

Row | IC50 [1] | IC50 [2] | IC50 [3] | IC50 [6] | SMILES | further results
1 | 613 nM | > 1000 nM | 334 nM |  | N[C@H](CNc1ncc(-c2ccc3cn[nH]c3c2)s1)Cc1ccc(C(F)(F)F)cc1 | 
2 | 4.9 nM | 12.4 nM | 5.9 nM | 430 nM | N[C@H](CNc1ncc(-c2ccc3cnccc3c2)s1)Cc1ccc(C(F)(F)F)cc1 | Cmax [4]: 66 ng/mL; Vd [5]: 7.1 L/kg; Ratio IC50 (U-87MG ATCC): 88; inhibition in vivo at 30 mg/kg (Mus musculus [7]): 4%; bioavailability [8]: 20%; AUC(0-t) at 24 h [9]: 387 ng·h/mL; concentration at 6 h [10]: 1.5 µM; clearance [11]: 45 mL/min/kg; half-life [12]: 2.9 h
3 | 141 nM | > 2000 nM | 489 nM |  | N[C@H](CNc1ncc(-c2ccc3nnccc3c2)s1)Cc1ccc(C(F)(F)F)cc1 | 
4 | 15.4 nM | 276 nM | 179 nM | 630 nM | Cn1c(=O)[nH]c2ccc(-c3cnc(NC[C@@H](N)Cc4ccc(C(F)(F)F)cc4)s3)cc21 | 
5 | > 1000 nM | > 1000 nM | 485 nM |  | N[C@H](CNc1ncc(-c2ccc3cn[nH]c(=O)c3c2)s1)Cc1ccc(C(F)(F)F)cc1 | 
6 | 895 nM |  | 230 nM |  | Cn1ncc2ccc(-c3cnc(NC[C@@H](N)Cc4ccc(C(F)(F)F)cc4)s3)cc21 | 
7 | 35 nM | 136 nM | 126 nM | 1300 nM | N[C@H](CNc1ncc(-c2ccc3cncnc3c2)s1)Cc1ccc(C(F)(F)F)cc1 | Ratio IC50 (U-87MG ATCC): 37
8 | 11.6 nM | 15.4 nM | 8.6 nM | 890 nM | Nc1cc2cc(-c3cnc(NC[C@@H](N)Cc4ccc(C(F)(F)F)cc4)s3)ccc2cn1 | Ratio IC50 (U-87MG ATCC): 77

The remaining lines, values behind:

Row | SMILES | IC50 [1] | IC50 [2] | IC50 [3] | IC50 [6] | further results
9 | N[C@H](CNc1cc(-c2ccc3cnccc3c2)no1)Cc1ccc(C(F)(F)F)cc1 | 17 nM | 93 nM | 40 nM |  | 
10 | N[C@H](CNc1nnc(-c2ccc3cnccc3c2)s1)Cc1ccc(C(F)(F)F)cc1 | 3.2 nM |  | 7.6 nM |  | 
11 | N[C@H](CCc1cc(-c2ccc3cnccc3c2)no1)Cc1ccc(C(F)(F)F)cc1 | 40 nM | 117 nM | 50 nM | 3800 nM | Ratio IC50 (U-87MG ATCC): 95
12 | NC(=O)c1ccc(-c2cnc(NC[C@@H](N)Cc3ccc(C(F)(F)F)cc3)s2)cc1 | > 3000 nM | > 10000 nM | > 3000 nM |  | 
13 | N[C@H](CCc1nc(-c2ccc3cnccc3c2)no1)Cc1ccc(C(F)(F)F)cc1 | 1600 nM | 4630 nM | 980 nM |  | 
14 | N[C@H](CNc1ncc(-c2ccc3c(c2)CCC(=O)N3)s1)Cc1ccc(C(F)(F)F)cc1 | 3320 nM | > 25000 nM | 2400 nM |  | 
15 | N[C@H](CNc1cnc(-c2ccc3cnccc3c2)s1)Cc1ccc(C(F)(F)F)cc1 | 404 nM | 1070 nM | 187 nM |  | 
16 | N[C@H](CNc1ncc(-c2ccc3[nH]ncc3c2)s1)Cc1ccc(Cl)cc1 | 8.5 nM |  | 39.9 nM | 730 nM | Ratio IC50 (U-87MG ATCC): 86
17 | N[C@H](CNc1ncc(-c2ccc3c(c2)CNC3=O)s1)Cc1ccc(C(F)(F)F)cc1 | 95 nM | > 9000 nM | 356 nM | 6000 nM | 
18 | N[C@H](CNc1ncc(-c2ccc3c(c2)CC(=O)N3)s1)Cc1ccc(C(F)(F)F)cc1 | 18.3 nM | 185 nM |  | 300 nM | Cmax [4]: 417 ng/mL; Vd [5]: 6.8 L/kg; inhibition (U-87 MG): Dose-dependent effect; IC50 [13]: 300 nM; IC50 [14]: 250 nM; IC50 [15]: 110 nM; inhibition in vivo at 30 mg/kg (Mus musculus [7]): 43%; bioavailability [8]: 64%; Activity (Mus musculus [16]): 2%; AUC(0-t) at 24 h [9]: 2600 ng·h/mL; concentration at 6 h [10]: 3.5 µM; concentration at 3 h [17]: 6.2 µM; inhibition in vivo at 30 mg/kg [18]: 93%; IC50 [19]: 630 nM; half-life [12]: 4.3 h
19 | N[C@H](CNc1ncc(-c2ccc3[nH]c(=O)sc3c2)s1)Cc1ccc(C(F)(F)F)cc1 | 27 nM | 285 nM | 143 nM | 920 nM | 
20 | Nc1noc2ccc(-c3cnc(NC[C@@H](N)Cc4ccc(C(F)(F)F)cc4)s3)cc12 | 453 nM | > 2000 nM | 417 nM |  | 
21 | N[C@H](CNc1ncc(-c2ccc3[nH]c(=O)oc3c2)s1)Cc1ccc(C(F)(F)F)cc1 | 8 nM | 138 nM | 326 nM | 500 nM | Cmax [4]: 68 ng/mL; Vd [5]: 6.7 L/kg; bioavailability [8]: 11%; AUC(0-t) at 24 h [9]: 348 ng·h/mL; clearance [11]: 26.7 mL/min/kg; half-life [12]: 3.8 h
22 | N[C@H](CNc1nnc(-c2ccc3cnccc3c2)o1)Cc1ccc(C(F)(F)F)cc1 | 85 nM | 348 nM | 133 nM |  | 
23 | Cn1nc(N)c2ccc(-c3cnc(NC[C@@H](N)Cc4ccc(C(F)(F)F)cc4)s3)cc21 | 2410 nM | > 2000 nM | 119 nM |  | 
